For one molecule, Dose/g and Ratio results are on record in ChEMBL document CHEMBL1136006, “New PET imaging agent for the serotonin transporter: [(18)F]ACF (2-[(2-amino-4-chloro-5-fluorophenyl)thio]-N,N-dimethyl-benzenmethanamine)” (J Med Chem, 2002).

What all share (type): ADME, organism-based
Data set [1] concerns Rattus norvegicus. Put plainly: Effect of pretreatment with methylphenidate with a dose of 2 mg/kg (i.v.) on specific binding of [18F]ACF in rat brain hypothalamus. Also on record: dose 2 mg/kg, route intravenous. Particulars: in vivo, iv. In outline: (§1)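 Rats pretreated iv with drug (2 mg/kg) or saline 5 min before iv [18F]ACF (50 μCi). Sacrificed 1 h after tracer. Brain regions were dissected, weighed and counted, and % dose/g was calculated against a diluted initial dose. Drug-treated rats were compared with saline controls by ANOVA/Dunnett's test (p<0.05). Three rats per point, average ± SD.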

The test system of data set [2] is Rattus norvegicus. Put plainly: Effect of pretreatment with […] with a dose of 2 mg/kg (i.v.) on specific binding of [18F]ACF in rat brain hippocampus. Also on record: dose 2 mg/kg, route intravenous. The conditions noted are these: in vivo, iv. A digest of the protocol:
as §1

For data set [3], the species on record is Rattus norvegicus. Put plainly: Organ distribution of [18F]ACF radiolabeled compound in rat kidney after 2 min. Particulars: in vivo. A digest of the protocol: (§2)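 Rats, three per time point, under ether anesthesia; 30 μCi tracer in 0.2 mL saline injected into femoral vein. Sacrificed by cardiac excision under ether at 2, 30, 60, 120 or 240 min. Organs removed, weighed and counted; % dose/organ calculated against counts of 1% of initial dose counted at the same time. Average of three rats ± SD.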

For data set [4], the species on record is Rattus norvegicus. Put plainly: Regional brain distribution of [18F]-ACF radiolabeled compound in rat hypothalamus after 2 min. Particulars: in vivo. A digest of the protocol: (§3)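 Rats (three per group) under ether anesthesia got 30 μCi tracer in 0.2 mL saline into the femoral vein and were killed by cardiac excision at the stated time. Cortex, striatum, hippocampus, cerebellum, hypothalamus and the rest of brain were dissected, weighed and gamma counted. %dose/g was taken against counts of a diluted initial dose. Regional ratios are each region's %dose/g over cerebellum's. Mean ± SD.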

The species entered for data set [5] is Rattus norvegicus. The data set is described as follows: Organ distribution of [18F]-ACF radiolabeled compound in rat lung after 60 min. Particulars: in vivo, 1 h. A digest of the protocol:
(§4)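 Under ether anesthesia, 30 μCi no-carrier-added tracer in 0.2 mL saline injected into the femoral vein. Rats killed by cardiac excision at the stated time. Organs were removed, weighed and counted; % dose/organ was calculated against counts of a 1% initial-dose standard. Three rats per time, average ± SD.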

Data set [6] is filed under the species Rattus norvegicus. Put plainly: Organ distribution of [18F]ACF radiolabeled compound in rat spleen after 240 min. The conditions noted are these: in vivo, 4 h. In outline:
as §2

The species entered for data set [7] is Rattus norvegicus. The data set is described as follows: Organ distribution of [18F]-ACF radiolabeled compound in rat spleen after 30 min. Particulars: in vivo, 0.5 h. In outline:
as §4

Data set [8] is filed under the species Rattus norvegicus. Put plainly: Organ distribution of [18F]-ACF radiolabeled compound in rat spleen after 60 min. Particulars: in vivo, 1 h. A digest of the protocol: as §2
The species entered for data set [9] is Rattus norvegicus. The data set is described as follows: Organ distribution of [18F]ACF radiolabeled compound in rat heart after 120 min. The conditions noted are these: in vivo, 2 h. A digest of the protocol: as §2
In data set [10] the test system is Rattus norvegicus. Put plainly: Ratio of effect of pretreatment with methylphenidate with a dose of 2 mg/kg (i.v.) on specific binding of [18F]ACF in rat brain hippocampus to that of cerebellum. The conditions noted are these: in vivo, iv. Further details: dose 2 mg/kg, route intravenous. A digest of the protocol:
(§5)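 Rats (three per point) pretreated iv with competing drug at 2 mg/kg or saline (control) 5 min before iv [18F]ACF (50 μCi). At 1 h post tracer, brain regions (cortex, striatum, hippocampus, cerebellum, hypothalamus, remainder) dissected, weighed, counted as % dose/g and expressed as ratio to cerebellum. Average ± SD; ANOVA with Dunnett's test vs saline controls, p < 0.05.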

The species named for data set [11] is Rattus norvegicus. The data set is described as follows: Ratio of regional brain distribution of [18F]ACF radiolabeled compound in rat hippocampus to that of cerebellum after 120 min. The conditions noted are these: in vivo, 2 h. In outline:
as §3

Data set [12] is filed under the species Rattus norvegicus. The data set is described as follows: Ratio of regional brain distribution of [18F]-ACF radiolabeled compound in rat hippocampus to that of cerebellum after 240 min. Particulars: in vivo, 4 h. In outline: (§6)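 Rats, three per time point, given 30 μCi tracer in 0.2 mL saline into femoral vein under ether anesthesia; killed at 2, 30, 60, 120 or 240 min. Cortex, striatum, hippocampus, cerebellum, hypothalamus and rest of brain dissected, weighed, counted; % dose/g against diluted initial dose, then each region divided by cerebellum. Average of three rats ± SD.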

The species entered for data set [13] is Rattus norvegicus. The data set is described as follows: Ratio of regional brain distribution of [18F]-ACF radiolabeled compound in rat remainder to that of cerebellum after 240 min. Particulars: in vivo, 4 h. In outline:
as §3

The species named for data set [14] is Rattus norvegicus. Put plainly: Ratio of regional brain distribution of [18F]-ACF radiolabeled compound in rat remainder to that of cerebellum after 30 min. Particulars: in vivo, 0.5 h. A digest of the protocol: as §3
Data set [15] has as its system Rattus norvegicus. The data set is described as follows: Ratio of effect of pretreatment with (+)-McN5652 with a dose of 2 mg/kg (i.v.) on specific binding of [18F]ACF in rat brain remainder to that of cerebellum. Also on record: dose 2 mg/kg, route intravenous. The conditions noted are these: in vivo, iv. A digest of the protocol: as §5
The species named for data set [16] is Rattus norvegicus. Put plainly: Ratio of regional brain distribution of [18F]-ACF radiolabeled compound in rat hippocampus to that of cerebellum after 30 min. The conditions noted are these: in vivo, 0.5 h. In outline:
as §6

Take `CN(C)Cc1ccccc1Sc1cc(F)c(Cl)cc1N`: the Dose/g came out at 0.52% in data set [1]; 0.46% in data set [2]; 6.97 % dose/organ in data set [3]; 1.76% in data set [4]; 0.73 % dose/organ in data set [5]; 0.03 % dose/organ in data set [6]. The figures for the Dose/g in [7], in [8] and in data set [9] were 0.29 % dose/organ, 0.13 % dose/organ and 0.06 % dose/organ, respectively. Also, the Ratio stood at 2.5 in data set [10]; 2.67 in data set [11]; 1.99 in data set [12]; 1.58 in [13]; 1.8 in data set [14]; 1.37 in data set [15]. The Ratio in data set [16] stood at 1.89.
